Screening results from PubChem.
hERG protect: compounds protecting human hERG from proarrhythmic drug block. Q12809. CHO-hERG, FluxOR thallium flux, dofetilide IC70 present. activation (rescue from dofetilide block), less the hit threshold, % at 10 µM. actives 0.51% (n = 310,000). AID 1511;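 active means activation above the mean of controls blocked by dofetilide plus 5 SD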;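 further: thallium influx through hERG after potassium depolarization seen as dye fluorescence rise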
Target sequence (Q12809 whole entry, looked up): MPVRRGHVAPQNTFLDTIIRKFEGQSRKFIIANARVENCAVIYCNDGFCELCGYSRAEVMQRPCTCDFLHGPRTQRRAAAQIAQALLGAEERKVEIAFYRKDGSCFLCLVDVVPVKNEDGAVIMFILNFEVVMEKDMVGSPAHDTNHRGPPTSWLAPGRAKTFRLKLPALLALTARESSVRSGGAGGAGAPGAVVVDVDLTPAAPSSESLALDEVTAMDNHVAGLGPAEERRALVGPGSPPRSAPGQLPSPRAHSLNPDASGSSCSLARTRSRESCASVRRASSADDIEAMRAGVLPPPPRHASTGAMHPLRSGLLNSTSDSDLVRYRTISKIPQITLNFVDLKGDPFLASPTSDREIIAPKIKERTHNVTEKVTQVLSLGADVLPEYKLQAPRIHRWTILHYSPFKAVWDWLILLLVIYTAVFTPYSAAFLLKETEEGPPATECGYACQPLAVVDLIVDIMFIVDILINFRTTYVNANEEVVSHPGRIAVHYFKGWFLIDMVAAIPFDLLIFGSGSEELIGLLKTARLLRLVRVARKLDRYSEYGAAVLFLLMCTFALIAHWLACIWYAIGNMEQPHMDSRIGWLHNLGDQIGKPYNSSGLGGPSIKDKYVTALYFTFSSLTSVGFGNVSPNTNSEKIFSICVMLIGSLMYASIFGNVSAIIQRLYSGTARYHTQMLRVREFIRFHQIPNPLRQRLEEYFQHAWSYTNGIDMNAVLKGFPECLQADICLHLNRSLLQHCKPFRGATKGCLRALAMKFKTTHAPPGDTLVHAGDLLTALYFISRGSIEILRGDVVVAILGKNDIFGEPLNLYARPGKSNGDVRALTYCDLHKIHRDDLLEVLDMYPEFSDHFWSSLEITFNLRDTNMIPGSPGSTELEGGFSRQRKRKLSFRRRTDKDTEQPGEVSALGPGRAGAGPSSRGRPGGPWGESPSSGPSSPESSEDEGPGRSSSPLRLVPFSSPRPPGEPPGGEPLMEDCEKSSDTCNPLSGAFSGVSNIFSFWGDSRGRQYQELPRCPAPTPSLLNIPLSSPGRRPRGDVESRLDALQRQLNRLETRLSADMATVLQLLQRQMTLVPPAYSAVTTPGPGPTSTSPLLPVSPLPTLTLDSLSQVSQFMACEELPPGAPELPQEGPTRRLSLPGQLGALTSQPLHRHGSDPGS
KCNK3 block: human KCNK3 channel inhibition, primary screen; O14649; CHO-KCNK3 thallium flux, FluxOR fluorescence; stronger effect = lower value; B-score at 10 µM; actives 0.84% (n = 340,000);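 active means B-score under library mean minus 4 SD, starting fluorescence ratio at most library mean plus 5 SD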;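 further: more negative B-score means stronger inhibition of thallium flux through KCNK3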
KCNQ1 inh: human KCNQ1 channel inhibition; actives 1.3% (n = 310,000); CHO-K1 KCNQ1, FluxOR thallium flux fluorescence; stronger effect = higher value; B-score at 10 µM; P51787;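 active means compounds whose thallium flux B-score, printed positive for inhibition, exceeds three library SD while starting fluorescence stays within three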;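 further: channel opened by potassium depolarization with thallium stimulus after 20 min compound exposure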
KCNK9 inh: inhibitors of human KCNK9 two-pore domain potassium channel; actives 1.2% (n = 310,000); B-score at 10 µM; HEK293 KCNK9, FluxOR thallium flux fluorescence; stronger effect = lower value;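 active means ratio B-score over 3 SD below the library mean, with starting fluorescence within 5 SD of its mean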;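 further: negative B-score means less thallium flux so channel inhibition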
KCNQ1 act: potentiators or activators of human KCNQ1 potassium channel | AID 2648 | B-score at 10 µM | actives 0.35% (n = 310,000) | P51787 | CHO-K1 KCNQ1, thallium flux FluxOR fluorescence; stronger effect = higher value;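 active means fluorescence ratio B-score, a plate-corrected score, at least three library SD, with initial intensity B-score within 5 SD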
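System: CHO-K1 cells stably expressing KCNQ1 / Medium: assay buffer for compound exposure, DMSO matched across wells / Reagent: thallium- and potassium-containing depolarizing buffer / Compound: one concentration, matched DMSO / Incubation: 20 min compound pretreatment at room temperature / Measured by: kinetic FluxOR fluorescence, 10 s baseline plus 110 s post-stimulus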
KCNK9 inh conf: human KCNK9 inhibitor confirmation. inhibition, % at 10 µM. actives 43% (n = 4,900). HEK293 KCNK9 cells, FluxOR thallium flux fluorescence. AID 492992. shares compounds with KCNK9 inh;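 active means thallium signal inhibited by more than 5 SD of the compound-free buffer control wells, on both duplicate plates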
Kir21 sel: selectivity of KCNK9 modulators against mouse Kir2.1; shares compounds with KCNK9 inh; Kir2.1 cells, FluxOR thallium flux fluorescence; inhibition, % at 10 µM; actives 4% (n = 4,900); AID 492993;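 active means thallium signal drop more than 5 SD beyond the mean of the no-compound control wells, seen in both duplicate plates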;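 further: signal is fluorescence rise after thallium addition divided by baseline fluorescence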
HEK293 Tl ctr: second counter-screen for KCNK9 modulators: effect in non-induced cells; AID 492997; non-induced KCNK9-HEK293, FluxOR thallium flux; actives 40% (n = 4,900); shares compounds with KCNK9 inh; inhibition, % at 10 µM;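 active means thallium signal drop beyond 5 SD of the untreated control mean, on both duplicate plates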
KCNK3 inh conf: human KCNK3 channel inhibition, confirmation assay. shares compounds with KCNK3 block. CHO-KCNK3 thallium flux, FluxOR fluorescence; 0% buffer, 100% carvedilol maximal block. ratio percent of control, % at 10 µM. actives 99% (n = 2,400). AID 651638;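 active means ratio percent of control, averaged over triplicates, above buffer control mean plus 5 SD, cut at about 64% in these data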;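 further: ratio is the fluorescence rise from min to max over baseline after thallium stimulus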
KCNK3 uninduced: activity in cells without induced KCNK3 expression | shares compounds with KCNK3 block | non-induced KCNK3 parental cells, FluxOR thallium flux; stronger effect = lower value | thallium flux ratio (lower = more inhibition) at 10 µM | actives 40% (n = 2,400);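 active means thallium flux ratio, averaged over three wells, more than 5 SD below the buffer control mean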;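 further: host cells are CHO cells without KCNK3 induction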
Numbers stand for hits; . = inactive; / = no result shown. Rows were chosen to be rich in hits. Some 3.1% of all compounds tested hit in one or more screens of this group.

SMILES | hERG protect | KCNK3 block | KCNQ1 inh | KCNK9 inh | KCNQ1 act | KCNK9 inh conf | Kir21 sel | HEK293 Tl ctr | KCNK3 inh conf | KCNK3 uninduced
CC(C)CN(CC(C)C)C(=O)c1cccc(S(=O)(=O)N2CCc3ccccc32)c1 | . | -9.7 | . | -8.8 | . | 40% | . | 37% | 111 | .
C/C(=N\NC(=S)NCCc1ccccc1)c1cccs1 | . | . | . | . | . | . | . | . | / | /
N#Cc1ccc(-c2ccco2)nc1SCC(=O)c1ccc(Cl)cc1 | . | -13.3 | . | -8.3 | . | 43.5% | . | 38.0% | 146.3 | 0.143
Cc1ccc(Cl)cc1N1CCN(CC(O)COCc2ccco2)CC1 (stereo not given) | . | . | . | . | . | . | . | . | / | /
COCC(C)n1c(SCc2ccc(OC)c(F)c2)nc2ccccc2c1=O (stereo not given) | . | -11 | . | -18 | . | 76% | . | 50% | 116 | .
Cc1cc(C(=O)COC(=O)C2CCN(C(=O)c3ccc(Cl)cc3)CC2)c(C)n1CC1CCCO1 (stereo not given) | . | . | . | . | . | . | . | . | / | /
CCC(C)Sc1nc2c(c(=O)[nH]1)C(c1cccs1)C1=C(CCCC1=O)N2 (stereo not given) | . | . | . | . | . | / | / | / | / | /
CC(C)Cc1ccc(/C=C/C(=O)N2CCCCC2)cc1 | . | -12.7 | . | -9.8 | . | 74.0% | . | 39.0% | 114.0 | .
COc1ccccc1C(=O)Nc1ccc(C(=O)c2ccccc2)cc1 | . | -13 | . | -12.3 | . | 61.0% | . | . | 127.3 | 0.132
COc1cccc(CN2CCN(Cc3cccc(Br)c3)CC2)c1OC | . | . | . | . | . | . | . | . | / | /
O=C(c1ccco1)N1c2ccccc2Sc2ccccc21 | . | -9.23 | . | -9.4 | . | 31.0% | . | 30.5% | 116.3 | .
OCCN1CCN(c2ncnc3scc(-c4ccc(F)cc4)c23)CC1 | . | . | . | . | . | / | / | / | / | /
CCCN1CCC(=O)N(CCSc2ccc(C)cc2)CC1 | . | . | . | . | . | / | / | / | / | /
C/C=C(/C)C(=O)OC1c2c(ccc3ccc(=O)oc23)OC(C)(C)C1OC(=O)/C(C)=C\C (stereo not given) | . | -9.1 | . | -13 | . | 59% | . | 35% | 126 | 0.14
COC(=O)c1cc2occc2n1Cc1ccc(Cl)cc1 | . | . | . | . | . | / | / | / | / | /
CCN(c1ccc(OC)cc1)S(=O)(=O)c1cc(-c2cc(C)no2)ccc1C(C)C | . | -9.2 | . | -16 | . | 60% | . | 38% | 121 | 0.14
CC1CCN(CCCNC(=O)Cn2ncc3c([nH]c4ccccc43)c2=O)CC1 | . | . | . | . | . | / | / | / | / | /
COc1ccc(C(=O)/C=C/c2ccc(OC)c(COc3ccc(F)cc3)c2)cc1 | . | -10.4 | . | -13.1 | . | 65.5% | . | 33.0% | 129.0 | 0.154
Cc1cccc(OCCCC(=O)NNC(=O)c2cccc(N(C)C)c2)c1 | / | . | / | / | / | / | / | / | / | /
CC(C)CCN(C(=S)Nc1cccc(F)c1)C(C)c1cccs1 (stereo not given) | . | -13.8 | . | -10.2 | . | 50.5% | . | 50.5% | 118.7 | 0.152
COc1ccc(/C=N/NC(=O)c2ccoc2C)cc1COc1c(C)cccc1C | . | -13 | 12 | -11 | . | 48% | . | . | 113 | 0.14
CCCCCOc1ccc(Br)cc1/C(C)=N/NC1=NCCN1 | . | -11 | . | -11 | . | 41.0% | 65.5% | . | 105.0 | 0.133
COc1ccc(-c2noc(CSc3nnc(Cc4ccccc4)n3-c3ccc(Cl)cc3)n2)cc1 | . | . | . | . | . | . | . | . | / | /
CC1CN(S(=O)(=O)c2cccc(C(=O)OCc3cc(=O)oc4cc(O)ccc34)c2)CC(C)O1 (stereo not given) | . | . | . | . | . | / | / | / | / | /
CN(c1ccccc1)S(=O)(=O)c1cccc(NC(=O)CN2CCCc3ccccc32)c1 | . | -9.8 | . | -11 | . | 50% | . | 24% | 113 | .
SMILES | hERG protect | KCNK3 block | KCNQ1 inh | KCNK9 inh | KCNQ1 act | KCNK9 inh conf | Kir21 sel | HEK293 Tl ctr | KCNK3 inh conf | KCNK3 uninduced
CC(OC(=O)c1ccc(O)cc1)C(=O)Nc1cc(C(F)(F)F)ccc1Cl (stereo not given) | . | -9.81 | 6 | -10.6 | . | . | . | 48.5% | 138.7 | 0.123
Cc1csc(NC(=O)c2c(-c3ccccc3)noc2C)n1 | . | . | . | . | . | / | / | / | / | /
Cc1ccc(-c2nnn(CC(=O)N(Cc3ccco3)C(C(=O)NC(C)(C)C)c3cccs3)n2)o1 (stereo not given) | . | . | . | . | . | / | / | / | / | /
C/C=C(\C)C(=O)OC1c2c(ccc3ccc(=O)oc23)OC(C)(C)C1OC(C)=O (stereo not given) | . | . | . | . | . | / | / | / | / | /
COc1cc(/C=N/NC(=O)c2ccc(Cn3cc([N+](=O)[O-])cn3)o2)cc(Br)c1O | . | -11 | . | -16 | . | 57% | . | 35% | 99 | .
CCCCC(CC)C(=O)Oc1ccc(O)c(C(C)(C)C)c1 (stereo not given) | . | -12 | . | -16 | . | 74% | . | 31% | 79 | .
CCOc1ccc(CCNC(=O)COC(=O)c2ccc(C)c([N+](=O)[O-])c2)cc1OCC | . | . | . | . | . | / | / | / | / | /
Cc1cccn2cc(-c3cccc(NC(=O)c4cccs4)c3)nc12 | . | -12 | . | -10 | . | 40% | . | . | 121 | .
COCCNC(C(=O)Nc1cc(Cl)cc(Cl)c1)c1ccccc1 (stereo not given) | . | -9.18 | . | -11.7 | . | 44.0% | . | 39.5% | 103.0 | .
CCn1c(SCc2ccc(OC)c(F)c2)nc2ccccc2c1=O | . | -12 | . | -20 | . | 78% | . | 46% | 107 | .
CC(=O)Nc1sc(C)c(C)c1C(=O)OCCOc1ccccc1 | . | -11.5 | . | -12.7 | . | 46.0% | . | 46.0% | 125.3 | 0.127
Cc1cnc(NC(=O)C2C(=O)c3ccccc3S(=O)(=O)N2C)s1 (stereo not given) | / | . | / | / | / | / | / | / | / | /
O=C(COC(=O)/C=C/c1ccccc1Cl)NC(=O)NC1CCCC1 | / | . | / | / | / | / | / | / | / | /
N#Cc1cccc(C(c2nnnn2C2CCCC2)N2CCC(Cc3ccccc3)CC2)c1 (stereo not given) | . | -11 | . | -12.1 | . | 58.5% | . | 30.0% | 112.0 | 0.152
CC(=O)N1CCN(c2nc(-c3cccs3)nc3ccccc23)CC1 | . | . | . | . | . | / | / | / | / | /
